The results in this text go back to ChEMBL document CHEMBL3877283, “Antitubercular activity of 1,2,3-triazolyl fatty acid derivatives” (Eur J Med Chem, 2017).

Converted amounts (≈) assume the structure as drawn.

What all share (assay type): functional
The test system of experiment [1] is Mycobacterium tuberculosis. Description: Antimycobacterial activity against rifampicin-resistant Mycobacterium tuberculosis isolate 110 measured after 5 days by MTT dye based two-fold microdilution method. As to conditions: isolate 110, 120 h. In a few lines:
(§1)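 Two-fold serial dilution in 96-well plates in Middlebrook 7H9 with 10% ADS and 1% glycerol (7H9-ADS-G). DMSO stocks were diluted to a top concentration of 100 μg/mL and down to 0.8 μg/mL, run in duplicate. Wells received mid-log bacilli in 7H9-ADS-G, incubated 5 days at 37 °C, then MTT for 24 h. MIC is the lowest concentration blocking yellow-to-purple change. Rifampicin was the control.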

Experiment [2] deals with Mycobacterium tuberculosis. Description: Antimycobacterial activity against rifampicin-resistant Mycobacterium tuberculosis isolate 277 measured after 5 days by MTT dye based two-fold microdilution method. As to conditions: isolate 277, 120 h. In short, it runs like this:
as §1
On the technique in general: Tetrazolium dyes change colour on reduction, which living cells bring about.

Experiment [3] has as its system Mycobacterium tuberculosis. Nature of the experiment: Antimycobacterial activity against rifampicin-resistant Mycobacterium tuberculosis isolate 300 measured after 5 days by MTT dye based two-fold microdilution method. As to conditions: isolate 300, 120 h. In a few lines:
as §1

For experiment [4], the system named is Mycobacterium tuberculosis. Nature of the experiment: Antimycobacterial activity against rifampicin-resistant Mycobacterium tuberculosis isolate 925 measured after 5 days by MTT dye based two-fold microdilution method. As to conditions: isolate 925, 120 h. In short, it runs like this:
as §1

The test system of experiment [5] is Mycobacterium tuberculosis. Description: Antimycobacterial activity against rifampicin-resistant Mycobacterium tuberculosis isolate 958 measured after 5 days by MTT dye based two-fold microdilution method. As to conditions: isolate 958, 120 h. In a few lines: as §1
Experiment [6] deals with Mycobacterium tuberculosis. Nature of the experiment: Antimycobacterial activity against isoniazid resistant Mycobacterium tuberculosis isolate 277b measured after 5 days by MTT dye based two-fold microdilution method. As to conditions: 120 h. In a few lines: as §1
The test system of experiment [7] is Mycobacterium tuberculosis. Nature of the experiment: Antimycobacterial activity against isoniazid resistant Mycobacterium tuberculosis isolate 620 measured after 5 days by MTT dye based two-fold microdilution method. As to conditions: isolate 620, 120 h. In a few lines:
as §1

The test system of experiment [8] is Mycobacterium tuberculosis. Nature of the experiment: Antimycobacterial activity against isoniazid/streptomycin resistant Mycobacterium tuberculosis isolate 396 measured after 5 days by MTT dye based two-fold microdilution method. As to conditions: isolate 396, 120 h. In short, it runs like this: as §1
For experiment [9], the system named is Mycobacterium tuberculosis. Nature of the experiment: Antimycobacterial activity against isoniazid/streptomycin resistant Mycobacterium tuberculosis isolate 681 measured after 5 days by MTT dye based two-fold microdilution method. As to conditions: isolate 681, 120 h. In short, it runs like this:
as §1

Experiment [10] relates to Mycobacterium tuberculosis. Description: Antimycobacterial activity against isoniazid/streptomycin resistant Mycobacterium tuberculosis isolate 780 measured after 5 days by MTT dye based two-fold microdilution method. As to conditions: isolate 780, 120 h. In a few lines: as §1
In experiment [11] the test system is Mycobacterium tuberculosis. Nature of the experiment: Antimycobacterial activity against isoniazid/streptomycin resistant Mycobacterium tuberculosis isolate 914 measured after 5 days by MTT dye based two-fold microdilution method. As to conditions: isolate 914, 120 h. In short, it runs like this: as §1
For experiment [12], the system named is Mycobacterium tuberculosis. Nature of the experiment: Antimycobacterial activity against rifampicin/streptomycin resistant Mycobacterium tuberculosis isolate 675 measured after 5 days by MTT dye based two-fold microdilution method. As to conditions: isolate 675, 120 h. In short, it runs like this:
as §1

The test system of experiment [13] is Mycobacterium tuberculosis. Nature of the experiment: Antimycobacterial activity against rifampicin/isoniazid/pyrazinamide resistant Mycobacterium tuberculosis isolate 122 measured after 5 days by MTT dye based two-fold microdilution method. As to conditions: isolate 122, 120 h. In a few lines: as §1
Experiment [14] deals with Mycobacterium tuberculosis. Nature of the experiment: Antimycobacterial activity against rifampicin/isoniazid/pyrazinamide resistant Mycobacterium tuberculosis isolate 501 measured after 5 days by MTT dye based two-fold microdilution method. As to conditions: isolate 501, 120 h. In short, it runs like this: as §1

What is called MIC is the lowest concentration found to suppress growth. Higher therefore signals a less susceptible organism. On to `CCCCCCCCc1cn(CC(=O)OCC)nn1`, for which the MIC in experiment [1], in experiment [2], in experiment [3], in experiment [4], in [5] and in experiment [6] was 1.9 µM (≈ 0.508 µg/mL) each time. For the same compound, the MIC in experiment [7], in [8], in experiment [9], in experiment [10], in [11] and in [12] was 1.9 µM (≈ 0.508 µg/mL) each time. For the same compound, the MIC came to 0.9 µM (≈ 0.241 µg/mL) in [13] and 3.7 µM (≈ 0.989 µg/mL) in experiment [14].
